Data set [1] can be described thus: Inhibition of rhesus monkey brain PDE2A3 expressed in human AD293 cells using FAM-labeled cAMP/cGMP as substrate incubated for 60 mins measured after 1 hr by IMAP based fluorescence polarization assay.
Data set [2] is described as follows: Lipophilicity, log D of the compound by HPLC method. Format: physicochemical.
A short description of data set [3]: Selectivity ratio of IC50 for human GST-tagged PDE1A expressed in insect cells to IC50 for rhesus monkey brain PDE2A3 expressed in human AD293 cells.
A short description of data set [4]: Selectivity ratio of IC50 for human GST-tagged PDE3A expressed in insect cells to IC50 for rhesus monkey brain PDE2A3 expressed in human AD293 cells.
Data set [5] can be described thus: Selectivity ratio of IC50 for human GST-tagged PDE4A1A expressed in insect cells to IC50 for rhesus monkey brain PDE2A3 expressed in human AD293 cells.
Data set [6] can be described thus: Selectivity ratio of IC50 for human GST-tagged PDE5A1 expressed in insect cells to IC50 for rhesus monkey brain PDE2A3 expressed in human AD293 cells.
The nature of data set [7]: Selectivity ratio of IC50 for human GST-tagged PDE6C expressed in insect cells to IC50 for rhesus monkey brain PDE2A3 expressed in human AD293 cells.
A short description of data set [8]: Selectivity ratio of IC50 for human GST-tagged PDE7A expressed in insect cells to IC50 for rhesus monkey brain PDE2A3 expressed in human AD293 cells.
Data set [9] is described as follows: Selectivity ratio of IC50 for human GST-tagged PDE8A1 expressed in insect cells to IC50 for rhesus monkey brain PDE2A3 expressed in human AD293 cells.
Data set [10] is described as follows: Selectivity ratio of IC50 for human GST-tagged PDE9A2 expressed in insect cells to IC50 for rhesus monkey brain PDE2A3 expressed in human AD293 cells.
Data set [11] is described as follows: Selectivity ratio of IC50 for human GST-tagged PDE10A2 expressed in insect cells to IC50 for rhesus monkey brain PDE2A3 expressed in human AD293 cells.
Data set [12] in a line: Selectivity ratio of IC50 for human GST-tagged PDE11A4 expressed in insect cells to IC50 for rhesus monkey brain PDE2A3 expressed in human AD293 cells.
The test system of data set [13] is P-gp. As to the kind of experiment: Substrate activity at human P-gp assessed as efflux ratio. In kind it is ADME. The note with it: not told.
Data set [14] concerns P-gp. Description: Substrate activity at rat P-gp assessed as efflux ratio. In kind it is ADME. The note with it: not told.
Data set [15] can be described thus: Selectivity ratio of IC50 for human GST-tagged PDE2A1 expressed in insect cells to IC50 for rhesus monkey brain PDE2A3 expressed in human AD293 cells.
Data set [16] in a line: Oral bioavailability in rat. In kind it is ADME, organism-based. The note with it: in vivo.
Data set [17] in a line: Protein binding in rat plasma. Format: ADME, cell-free. The settings on record: read-out: PPB (converted).
Data set [18] in a line: Volume of distribution at steady state in rat. In kind it is ADME, organism-based. The settings on record: in vivo, read-out: Vdss.
A short description of data set [19]: Intrinsic clearance in human liver microsomes. In kind it is ADME, microsome. The settings on record: read-out: CLH.
Data set [20] is described as follows: Clearance in rat. The note with it: in vivo. In kind it is ADME, organism-based.
Data set [21] in a line: Half life in rat. The note with it: in vivo. In kind it is ADME, organism-based.
In data set [22] the test system is P-gp. Description: Substrate activity at P-gp (unknown origin) assessed as apparent permeability. In kind it is ADME. The note with it: human, not told.
Data set [23] in a line: Inhibition of CYP450 (unknown origin). Format: ADME, Homo sapiens.
In data set [24] the test system is Rattus norvegicus. As to the kind of experiment: Increase in cGMP levels in rat brain cytosolic fraction of cortical tissue at 3 to 30 mg/kg, po measured after 30 mins by ELISA. Format: functional, organism-based. The procedure, abridged:
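Rats dosed orally at 3, 10 or 30 mg/kg; brain tissue harvested 30 min after dosing and frozen; cortical cGMP measured and compared with controls.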

Data set [25] concerns Rattus norvegicus. As to the kind of experiment: Reversal of scopolamine-induced cognitive impairment in Wistar Hannover rat assessed as improvement in episodic memory at 0.1 to 1 mg/kg, po administered 30 mins prior to testing by novel object recognition test. Format: functional, organism-based. The essentials: (§1)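 Rats given vehicle or scopolamine, then exposed to two identical objects; one hour later exposed to one familiar and one novel object. Recognition memory scored as time spent exploring the novel versus the familiar object. Donepezil served as positive control.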

Data set [26] is described as follows: Clearance in rhesus monkey. The note with it: in vivo. Format: ADME, organism-based, Macaca mulatta.
Data set [27] in a line: Half life in rhesus monkey. Format: ADME, organism-based, Macaca mulatta. The settings on record: in vivo.
Data set [28] can be described thus: Volume of distribution at steady state in rhesus monkey. Format: ADME, organism-based, Macaca mulatta. The settings on record: in vivo, read-out: Vdss.
Data set [29] can be described thus: Oral bioavailability in rhesus monkey. The note with it: in vivo. Format: ADME, organism-based, Macaca mulatta.
Data set [30] in a line: Protein binding in rhesus monkey plasma. In kind it is ADME, cell-free, Macaca mulatta. The settings on record: read-out: PPB (converted).
The subject of data set [31] is Rhesus monkey. Description: Reversal of scopolamine-induced cognitive impairment in rhesus monkey assessed increase in novel object retrieval administered orally 4 hrs prior to testing by novel object recognition test. The settings on record: Macaca mulatta. Format: functional, organism-based. The procedure, abridged: (§2)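 Rhesus monkeys impaired with scopolamine performed an object retrieval task. A food item was placed deep inside a clear box whose single open side was out of direct view. Each attempt was scored correct if the food was retrieved without touching a closed side. Read-out was percentage correct versus scopolamine alone, with donepezil as positive control.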

The test system of data set [32] is Rhesus monkey. As to the kind of experiment: Reversal of scopolamine-induced cognitive impairment in rhesus monkey assessed increase in novel object retrieval at 1 mg/kg administered orally 4 hrs prior to testing by novel object recognition test. In kind it is functional, organism-based. The note with it: Macaca mulatta. The procedure, abridged:
as §2

Data set [33] has as its system Rattus norvegicus. As to the kind of experiment: Reversal of scopolamine-induced cognitive impairment in Wistar Hannover rat assessed as improvement in episodic memory at 1.8 mg/kg, ip administered 30 mins prior to testing by novel object recognition test. Format: functional, organism-based. The procedure, abridged:
as §1

Data set [34] deals with Rhesus monkey. As to the kind of experiment: Reversal of scopolamine-induced cognitive impairment in rhesus monkey assessed increase in novel object retrieval at 0.3 mg/kg by novel object recognition test. Format: functional, organism-based. The note with it: Macaca mulatta. The essentials: as §2

Active and inactive are the calls of the source. The rule behind the calls is not given here. Where only a bound is given, the exact number is not on record here.

`Cc1nc2c(c(C)nn2[C@@H](C)c2ccc(C(F)(F)F)cc2)c(=O)[nH]1`: half-maximal inhibition in data set [1] (IC50) was put at 23 nM. In data set [2], this molecule displayed a logD of 2.7. Moreover, the Ratio IC50 in [3] is 0 to 100; in data set [4], 0 to 100; in [5], 101 to 500; in [6] it was 101 to 500; in data set [7] it was > 500; in data set [8], > 500. For the same molecule, the Ratio IC50 in data set [9] is > 500; in data set [10] it was 4; in data set [11] it was 101 to 500; in data set [12], 101 to 500.

In the case of `COc1ccc(Cc2nc3c(c(CO)nn3[C@@H](C)c3ccc(C(F)(F)F)cc3)c(=O)[nH]2)cc1OC`, in data set [1], 0.89 nM corresponded to half-maximal inhibition (IC50). Besides, the efflux ratio in the data set on P-gp [13] amounted to 11; in the data set on P-gp [14], 35.

In data set [1], `Cc1nc2c(c(CO)nn2[C@H](C)c2ccc(C(F)(F)F)cc2)c(=O)[nH]1` yielded an IC50 of 216 nM.

Consider `Cc1nc2c(c(CO)nn2[C@@H](C)c2ccc(C(F)(F)F)cc2)c(=O)[nH]1`, for which the IC50 is 2 nM in data set [1] and > 50000 nM in [23]. This molecule showed a logD in data set [2] of 2.2 to 2.7. Also, the Ratio IC50 in data set [3], in [15], in data set [4], in data set [5], in data set [6] and in data set [7] was > 500 each time. Besides, the Ratio IC50 in data set [8] was > 500; in data set [9], > 500; in [10], 315; in [11], > 500; in [12], > 500. In addition, the figures for the bioavailability in [16] and in data set [29] were 84% and 100%, respectively. Further, the fraction unbound in data set [17] was 0.15; in data set [30], 0.1. The Vd in [18] worked out at 1.4 L/kg; in data set [28] it was 0.88 L/kg. The CLint scaled in data set [19] was < 6.2 mL/min/kg. Moreover, the clearance in [20] stood at 5.6 mL/min/kg; in [26] it was 2 mL/min/kg. The results for the half-life in data set [21] and in [27] were 2.9 h and 5.2 h, respectively. Further, the efflux ratio in the data set with P-gp [13] was 1; with P-gp [14] it was 3. In addition, the apparent permeability (Papp) in the data set with P-gp [22] stood at 37 ×10⁻⁶ cm/s. In addition, the outcome with Rattus norvegicus [24] and with Rattus norvegicus [25] was Active. Further, in the data set on Rhesus monkey [31], the Activity entry is “Dose-dependent effect”. In addition, in the data set on Rhesus monkey [32], the outcome was inactive.

For the molecule `C[C@@H](c1ccc(C(F)(F)F)cc1)n1nc(CC(F)(F)F)c2c(=O)[nH]c(O)nc21`, the IC50 in [1] was found to be 0.96 nM. In data set [2], the pH-dependent lipophilicity (logD) was determined as 1.8. For the same molecule, the Ratio IC50 in data set [3], in [15], in [4], in data set [5], in data set [6] and in data set [7] was > 12000 in each case. Further, the Ratio IC50 in [8], in data set [9], in data set [10], in data set [11] and in data set [12] was > 12000 in each case. The figures for the efflux ratio in the data set on P-gp [13] and in the data set on P-gp [14] were 4.8 and 19, respectively.

`Cc1nc2c(c(CO)nn2[C@H](c2ccc(C(F)(F)F)cc2)C(C)(C)C)c(=O)[nH]1` showed a half-inhibitory concentration (IC50) in data set [1] of 9 nM.

Regarding `C[C@@H](c1ccc(C(F)(F)F)cc1)n1nc(CF)c2c(=O)[nH]c(O)nc21`, the IC50 in data set [1] is 2 nM.

In the case of `C[C@@H](c1ccc(C(F)(F)F)cc1)n1nc(CO)c2c(=O)[nH]c(O)nc21`, half-maximal inhibition in [1] (IC50) required 14 nM. The molecule further registered a pH-dependent lipophilicity (logD) in data set [2] of 1.1. Also, the Ratio IC50 in [3], in data set [15], in data set [4], in data set [5], in data set [6] and in data set [7] was > 1000 each time. The Ratio IC50 in data set [8] is > 1000; in [9] it was > 1000; in [10] it was 1190; in [11], > 1000; in [12] it was > 1000. For the same molecule, the efflux ratio with P-gp [13] was 0.32; in the data set on P-gp [14], 0.38. Moreover, in the data set with P-gp [22], the apparent permeability (Papp) came to 41 ×10⁻⁶ cm/s.

For the molecule `COc1cc2c(cc1OC)C(=O)C(CC1CCN(Cc3ccccc3)CC1)C2` (stereo not given), the result with Rattus norvegicus [33] and with Rhesus monkey [34] was Active.

In the case of `Cc1nc2c(c(CO)nn2[C@@H](C)c2ccc(C(F)(F)F)c(F)c2)c(=O)[nH]1`, the half-inhibitory concentration (IC50) in data set [1] worked out at 1.3 nM. Also, the Ratio IC50 in [10] came out at 950.
